Series [1] concerns SARS-CoV-2. As to the kind of experiment: Antiviral activity against SARS-Cov2 Beta infected in African green monkey Vero E6 cells assessed as viral plaque reduction measured after 3 days by plaque reduction neutralization test. The series is classed as functional, organism-based. To be noted: Severe acute respiratory syndrome coronavirus 2, Beta, Vero C1008, 72 h.
Series [2] deals with SARS-CoV-2. As to the kind of experiment: Antiviral activity against SARS-Cov2 Delta infected in African green monkey Vero E6 cells assessed as viral plaque reduction measured after 3 days by plaque reduction neutralization test. Type of series: functional, organism-based. To be noted: Severe acute respiratory syndrome coronavirus 2, Delta, Vero C1008, 72 h.
The nature of series [3]: Cytotoxicity against HEK293T/17 cells by MTT assay. Particulars: human. The series is classed as toxicity, cell-based. The method in brief: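 MTT viability assay in 293T cells. CC50 is derived from cytotoxicity curves of compound concentration versus viability.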
In series [4] the test system is SARS-CoV-2. The series can be described thus: Antiviral activity against SARS-Cov2 USA-WA1/2020 infected in African green monkey Vero E6 cells assessed as viral plaque reduction measured after 3 days by plaque reduction neutralization test. The series is classed as functional, organism-based. To be noted: Severe acute respiratory syndrome coronavirus 2, USA-WA1/2020, Vero C1008, 72 h.

Series [5] has as its target T1, Replicase polyprotein 1ab (Severe acute respiratory syndrome coronavirus 2, UniProt P0DTD1). The series can be described thus: Inhibition of His/SUMO tagged SARS-CoV2 main protease expressed in Escherichia coli BL21 (DE3) cells using Dabcyl-KTSAVLQSGFRKME-Edans as substrate preincubated for 30 mins followed by substrate addition and measured after 30 mins by fluorescence plate reader analysis.

The target in series [6] is T1, Replicase polyprotein 1ab. As to the kind of experiment: Inhibition of eGFP fused SARS-CoV2 main protease transfected in HEK293T/17 cells incubated for 72 hrs by fluorescence based flow cytometry analysis. Type of series: cell-based.

With `C[C@@H](OC(C)(C)C)[C@H](NC(=O)OCc1cccc(Cl)c1)C(=O)N[C@@H](CC1CCCCC1)C(=O)N[C@H](C=O)C[C@@H]1CCNC1=O`, the concentration giving a half-maximal response (EC50) in the series with SARS-CoV-2 [1] was found to be 1600 nM; in the series with SARS-CoV-2 [2], 870 nM; with SARS-CoV-2 [4], 2200 nM. Moreover, the CC50 in series [3] (hek293t/17) worked out at 130000 nM.

For the molecule `CC(C)C[C@H](NC(=O)[C@@H](NC(=O)OCc1cccc(Cl)c1)[C@@H](C)OC(C)(C)C)C(=O)N[C@H](C=O)C[C@@H]1CCNC1=O`, the EC50 came out at 650 nM in the series with SARS-CoV-2 [1], 1600 nM with SARS-CoV-2 [2] and 1900 nM in the series with SARS-CoV-2 [4]. In series [3] (hek293t/17), the midpoint of cytotoxicity, the CC50, lay at 183000 nM.

`CC(C)[C@H](NC(=O)OCc1cccc(Cl)c1)C(=O)N[C@@H](CC1CCCCC1)C(=O)N[C@H](C=O)C[C@@H]1CCNC1=O`: the EC50 with SARS-CoV-2 [1] was more than 5000 nM; in the series on SARS-CoV-2 [2] it was 3200 nM; in the series on SARS-CoV-2 [4], more than 5000 nM. For the same molecule, it took 114000 nM to reach half-maximal cytotoxicity in series [3] (hek293t/17) (CC50).

For `CC(C)[C@H](NC(=O)OCc1ccccc1)C(=O)N[C@@H](Cc1cccs1)C(=O)N[C@H](C=O)C[C@@H]1CCNC1=O`, the IC50 entry in series [5] is “Nd(Insoluble)”. Further, the EC50 result in series [6] is on record as “Nd(Insoluble)”.

In series [3] (hek293t/17), `CC(OC(C)(C)C)[C@H](NC(=O)OCc1ccccc1)C(=O)N[C@@H](CC1CCCCC1)C(=O)N[C@H](C=O)C[C@@H]1CCNC1=O` (single isomer, unassigned) had a CC50 of 109000 nM.

Turning to `C[C@@H](OC(C)(C)C)[C@H](NC(=O)OCc1ccccc1)C(=O)N[C@@H](CC(C)(C)C)C(=O)N[C@H](C=O)C[C@@H]1CCNC1=O`, the results for the EC50 with SARS-CoV-2 [1], in the series with SARS-CoV-2 [2] and in the series with SARS-CoV-2 [4] were 1200 nM, 580 nM and 1200 nM, respectively. In addition, in series [3] (HEK293T/17 cells), the CC50 is more than 200000 nM.

As to `CC(C)(C)C[C@H](NC(=O)[C@@H](NC(=O)OCc1ccccc1)C(C)(C)C)C(=O)N[C@H](C=O)C[C@@H]1CCNC1=O`, the figures for the EC50 with SARS-CoV-2 [1], in the series with SARS-CoV-2 [2] and with SARS-CoV-2 [4] were 710 nM, 5000 nM and more than 5000 nM, respectively. This molecule also yielded a CC50 in series [3] (HEK293T/17 cells) of more than 200000 nM.

Consider `C[C@@H](OC(C)(C)C)[C@H](NC(=O)OCc1ccccc1)C(=O)N[C@@H](CC1CC1)C(=O)N[C@H](C=O)C[C@@H]1CCNC1=O`, for which the EC50 with SARS-CoV-2 [1] came out at 1800 nM; with SARS-CoV-2 [2], 1100 nM; in the series on SARS-CoV-2 [4] it was 1200 nM. In addition, the CC50 in series [3] (HEK293T/17 cells) is more than 200000 nM.
